core dimer inh – HCV core protein dimerization inhibition; TR-FRET GST/Flag-core106 dimerization, 1536-well; inhibition, % at 5 µM; 300,000 tested, 0.33% active;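 active = inhibition above the mean of all tested compounds plus 3 SD, set per screening campaign, cut at about 45% in these data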
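Material: GST/Flag-tagged HCV core106 proteins. Incubation: 4 h, 22.5 °C incubation. Read-out basis: inhibition (%) from 671 over 617 nm ratio. Measured by: TR-FRET, excitation 340 nm, emission 617 and 671 nm.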
ABHD5 PLIN5 PPI – blocks binding of human ABHD5 to perilipin-5 | 360,000 tested, 0.78% active | Split G. princeps luciferase complementation, luminescence, 4 h | inhibition, % at 4 µM | AID 602281 | Q00G26+Q8WTS1;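 active = inhibition above the mean inhibition across every tested compound plus 3 SD, cut at about 22% in these data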
Target sequence (Q00G26 whole entry, looked up): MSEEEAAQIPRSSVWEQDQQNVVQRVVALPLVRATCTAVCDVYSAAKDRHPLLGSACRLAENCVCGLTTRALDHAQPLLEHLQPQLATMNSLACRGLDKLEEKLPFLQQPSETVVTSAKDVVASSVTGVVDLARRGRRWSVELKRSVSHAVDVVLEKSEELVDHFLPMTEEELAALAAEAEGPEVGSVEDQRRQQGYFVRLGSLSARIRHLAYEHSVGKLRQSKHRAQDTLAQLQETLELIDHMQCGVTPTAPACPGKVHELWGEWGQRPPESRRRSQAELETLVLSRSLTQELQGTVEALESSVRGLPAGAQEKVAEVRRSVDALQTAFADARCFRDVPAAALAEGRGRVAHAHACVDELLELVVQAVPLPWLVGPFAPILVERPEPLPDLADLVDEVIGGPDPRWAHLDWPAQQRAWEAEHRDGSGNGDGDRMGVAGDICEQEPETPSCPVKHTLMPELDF
Target sequence (Q8WTS1 whole entry, looked up): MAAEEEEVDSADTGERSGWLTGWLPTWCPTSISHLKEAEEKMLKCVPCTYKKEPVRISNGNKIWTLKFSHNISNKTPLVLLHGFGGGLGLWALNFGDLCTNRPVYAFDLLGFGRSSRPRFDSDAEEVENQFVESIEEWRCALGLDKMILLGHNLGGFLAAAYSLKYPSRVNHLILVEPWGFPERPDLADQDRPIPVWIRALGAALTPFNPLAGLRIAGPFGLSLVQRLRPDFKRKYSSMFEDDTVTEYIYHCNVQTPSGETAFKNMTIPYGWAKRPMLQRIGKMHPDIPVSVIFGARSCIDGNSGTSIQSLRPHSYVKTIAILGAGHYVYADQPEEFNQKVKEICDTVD
NadD block – NadD (S. aureus) enzyme inhibition; purified NadD enzyme, colorimetric absorbance read-out; inhibition, % at 20 µM; 360,000 tested, 0.78% active; in the data active = inhibition above about 26%
rCAG RNA binder – r(CAG) repeat RNA binding; TO-PRO-1 dye displacement fluorescence; inhibition, % at 3 µM; 370,000 tested, 1.3% active; AID 651821;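 active = inhibition above the plate cutoff, the mean of all test compounds on that plate plus 3 SD, cut at about 35% in these data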;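 also: higher means more dye released from RNA so lower well fluorescence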
Large screens that a line does not name were inactive. This is a sample that favours compounds with a hit; in the whole collection about 2.6% have one here.

O=C(Nc1ccc2c(c1)CCC2)c1cc(S(=O)(=O)N2CCN(c3ccccc3)CC2)ccc1Cl	core dimer inh 55, NadD block 32
O=C(Nc1ccccc1N1CCOCC1)c1cccc(S(=O)(=O)Nc2ccccc2F)c1	rCAG RNA binder 37 (no result: core dimer inh)
CCOC(=O)CC[C@H]1CC[C@]2(CCCN(C(=O)C(C)(C)C)C2)O1	none (no result: core dimer inh, ABHD5 PLIN5 PPI, NadD block)
CCOC(=O)[C@@]12CN(C(=O)OC(C)(C)C)CC=C1N(Cc1ccc(OC)cc1)C(=O)[C@H]2CC(=O)NCC1CCCCC1	none (no result: core dimer inh, ABHD5 PLIN5 PPI, NadD block)
O=C(Nc1cccc(-c2csc(Nc3ccc(Cl)cc3)n2)c1)c1cc([N+](=O)[O-])cc(C(F)(F)F)c1	NadD block 42
CC(=O)N1CCN(C(=O)CN2C(=O)CC(C)(C)S(=O)(=O)c3ccccc32)CC1	none (no result: core dimer inh, ABHD5 PLIN5 PPI, NadD block)
CC(/C=N/NC(=O)c1cc(-c2ccccc2)nc2ccccc12)=C\c1ccco1	core dimer inh 51
Cc1ccc(CSCC2Nc3ccc(C(=O)N4CCN(c5cccc(C)c5)C(C)C4)cc3NC2=O)cc1 (centres undefined)	core dimer inh 71 (no result: ABHD5 PLIN5 PPI, NadD block, rCAG RNA binder)
Cc1nc(N2CCN(C)CC2)c2cc(-c3ccccc3)sc2n1	none
O=C(Cn1cnc2scc(-c3ccccc3)c2c1=O)NCc1ccco1	core dimer inh 56
CC1(C(=O)Nc2cccc(OC(F)(F)F)c2)Cc2c(-c3ccc4c(c3)OCO4)ccnc2O1 (centres undefined)	none (no result: core dimer inh)
CCOc1cc(/C=N/Nc2nc(-c3cccc(S(=O)(=O)N4CCCC4)c3)cs2)ccc1O	NadD block 45
COc1ccc(-c2csc(C(C)(O)c3cccc(F)c3)n2)cn1 (centres undefined)	none (no result: core dimer inh)
O=C(N[C@H](C(=O)N1CCC[C@H]1C(=O)NCCc1ccccc1Cl)C1CCCCC1)c1cccs1	none (no result: core dimer inh, ABHD5 PLIN5 PPI, NadD block)
Cc1cccc(C)c1NC(=O)C(C1CC1)n1c(=O)c(-c2ccccc2)nc2ccccc21 (centres undefined)	none (no result: core dimer inh, NadD block)
COc1ccc(S[C@]2(C(=O)N3CCN(c4ncccn4)CC3)CC(=O)N(c3ccc(OC)cc3)[C@@H]2c2ccc(OC)cc2)cc1	none (no result: core dimer inh, ABHD5 PLIN5 PPI, NadD block)
S=c1[nH]nc(-c2ccccc2)n1/N=C/c1cccc(Br)c1	none
Nc1[nH]c(C(=O)c2ccc(Br)cc2)c(-c2ccc3ccccc3c2)c1C(=O)NCCc1c[nH]c2ccccc12	none (no result: core dimer inh, ABHD5 PLIN5 PPI, NadD block)
O=C(NCc1ccccc1)C1Cc2c(-c3ccc(Cl)cc3)ccnc2O1 (centres undefined)	none (no result: core dimer inh)
Cc1cccc(N2CCN(C(=O)c3ccc4c(c3)NC(=O)C(CSCc3ccc(F)cc3)N4)CC2C)c1 (centres undefined)	core dimer inh 64 (no result: ABHD5 PLIN5 PPI, NadD block, rCAG RNA binder)
CC(=O)c1cccc(S(=O)(=O)N2CCN(c3nc4cc(C)cc(C)c4cc3C#N)CC2)c1	core dimer inh 70
CN1C(=O)S/C(=C\c2ccccc2OCc2ccc(C(=O)O)cc2)C1=O	none
COc1ccc(CCNc2nc(-c3sc(N)nc3C)cs2)cc1OC	NadD block 30
CCOC(=O)c1ccc(-n2[nH]c(-c3ccccc3)cc2=O)cc1	rCAG RNA binder 49
CCC(Sc1nc(C)cc(=O)[nH]1)C(=O)Nc1sc2c(c1C#N)CCCC2 (centres undefined)	rCAG RNA binder 55
O=c1oc2ccccc2cc1-c1csc(NN=C2CCCC2)n1	none
C#CCOCCOCCOCCNc1nc(N2CCN(C(=O)CCCCCCCCCCNC(=O)[C@H](CCCCN)n3cc(CCO)nn3)CC2)nc(N2CCN(C(=O)CCCCCCCCCCNC(=O)[C@H](CCCCN)n3cc(C[C@@H](C)CC)nn3)CC2)n1	none (no result: ABHD5 PLIN5 PPI, NadD block, rCAG RNA binder)
O=C(Nc1ccc(S(=O)(=O)Nc2ccccn2)cc1)c1ccc(Cl)cc1Cl	none
COc1cc(/C=C(\C#N)C(=O)Nc2cccc(C(=O)O)c2)ccc1OCc1ccc(F)cc1	none
Cc1ccc(S(=O)(=O)/N=C2/NC(=O)/C(=C\c3cc(Br)cc(Br)c3O)S2)cc1	NadD block 41 (no result: core dimer inh, rCAG RNA binder)
CCNc1ccc2noc3c2c1C(=O)c1ccccc1-3	none
C/C(=N\Nc1nc(-c2cc(C)ccc2C)cs1)c1cc2ccccc2oc1=O	core dimer inh 57
COc1ccc(C2Nc3ccccc3C(=O)N2Cc2ccco2)cc1COc1ccccc1F (centres undefined)	core dimer inh 46, ABHD5 PLIN5 PPI 23
CCCCC1CCC(C(=O)Nc2ccc(S(=O)(=O)Nc3nccs3)cc2)CC1 (centres undefined)	NadD block 33 (no result: rCAG RNA binder)
Cc1ccc(C(=O)NC(=S)Nc2ccc(-c3ccc(CO)o3)cc2)cc1	none
N#Cc1ccccc1NC(=O)C1SC(=Nc2ccccc2)C(C(=O)Nc2ccc(Cl)cc2)=C1N (centres undefined)	rCAG RNA binder 37
O=C(COC(=O)c1ccncc1)Nc1cccc(Cl)c1	core dimer inh 46
C/C(=N\Nc1ccc(S(=O)(=O)Nc2ccc(Cl)cc2)cc1[N+](=O)[O-])c1ccc(N2CCOCC2)cc1	none
Cc1nc(C)c(C(=O)Nc2nc3c(C)cccc3s2)o1	core dimer inh 54
Cc1ccc(S(=O)(=O)NNC(=O)c2cc3cc4ccccc4nc3s2)cc1	rCAG RNA binder 36
Cc1cccc(C)c1OCC(=O)Nc1ccc2c(c1)C(=O)NC2=O	none
COC(=O)[C@@H]1C[C@]2(OC(=O)c3ccccc3)C=CC(=O)C[C@@H]2N1C(=O)OCc1ccccc1	ABHD5 PLIN5 PPI 45
Cc1cc(C)c(S(=O)(=O)/N=C2\C=CC(=O)C(Cl)=C2)c(C)c1	NadD block 47 (no result: rCAG RNA binder)
CCC(C)(O)c1cnc(CC(C)C)c(=O)n1O (centres undefined)	none (no result: core dimer inh)
O=S(=O)(Nc1nc2ccccc2s1)c1ccc(Br)s1	rCAG RNA binder 50
Cc1cc(C)cc(NC(=O)C(OC(=O)c2cccs2)c2ccccc2)c1 (centres undefined)	none
Cc1ccc(NS(=O)(=O)c2cc(C(=O)Nc3cccc([N+](=O)[O-])c3)ccc2C)cc1	none
Cc1cc(/C=C2\SC(=S)N(Cc3ccco3)C2=O)c(C)n1-c1cccnc1	none (no result: core dimer inh)
CC(C)C[C@H]1COc2cccc(N3CCCCC3)c2S(=O)(=O)N1	none (no result: core dimer inh, ABHD5 PLIN5 PPI, NadD block)
COc1ccc(C(=O)C2(C(=O)NCc3ccccc3)CC(c3ccccc3C(F)(F)F)=NO2)cc1 (centres undefined)	none (no result: core dimer inh, ABHD5 PLIN5 PPI, NadD block)
COc1ccc2c(=O)c(-c3ccc(C)cc3)c(-c3ccccc3)oc2c1	none (no result: core dimer inh)
O=C(c1ccco1)N(CCC(c1ccccc1)c1ccco1)Cc1ccco1 (centres undefined)	core dimer inh 52, ABHD5 PLIN5 PPI 28, NadD block 45
CCC(=O)Nc1ccc2c(c1)C(=O)N(C)[C@@H]1CC[C@@H](CC(=O)NCCN3CCCCC3)O[C@H]1CO2	none (no result: core dimer inh, ABHD5 PLIN5 PPI, NadD block)
C=C1CC2(CC(c3ccccc3)OC(c3ccccc3)C2)OC1=O (centres undefined)	ABHD5 PLIN5 PPI 23 (no result: core dimer inh)
O=c1cc(CSc2nnc(-c3cccs3)n2Cc2ccccc2)nc2sc3ccccc3n12	core dimer inh 60
COC(=O)[C@]12C[C@H](CC(=O)NCc3ccccc3)C(=O)N(Cc3cccc4ccccc34)C1=C[C@H](C(C)C)O[C@@H]2C1CC1	none (no result: core dimer inh, ABHD5 PLIN5 PPI, NadD block)
CC(C)(C)C(=O)c1sc2nc(-c3cccs3)cc(C(F)(F)F)c2c1N	none
C[C@@H]1CN([C@H](C)CO)C(=O)CCCn2nncc2CO[C@H]1CN(C)C(=O)Nc1ccc2c(c1)OCCO2	none (no result: core dimer inh, ABHD5 PLIN5 PPI, NadD block)
CC1=NN(c2nc(-c3ccc(C)cc3)cs2)C(=O)C1N=Nc1ccc2ccccc2c1 (centres undefined)	NadD block 44
Cc1noc(C)c1-c1ccc(C(=O)NC2CCCCC2)c2occc12	none (no result: core dimer inh)

Source: PubChem (several laboratories)
